In ChEMBL document CHEMBL1132369, “Synthesis of 1-(2-aminophenyl)isoquinolines and the biological activity of their cis-dichloro platinum(II) complexes” (J Med Chem, 1999):

Assays:
[1] = tested on: L1210; assay: Compound was evaluated for growth inhibition during 48 hours with L1210 murine leukemia cells; type: functional, cell-based, Mus musculus
How it was run: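 L1210 mouse leukemia cells grown in suspension in DMEM with 10% FCS, 2 mM glutamine, streptomycin and penicillin, at 37 °C in 5% CO2. Log-phase cells at 5 × 10^4 cells/mL were exposed to a range of concentrations for 48 h. Pt complexes came from DMSO stocks, pre-held 30 min at 40 °C, final DMSO 0.5%; ligand hydrochlorides were given in water. Cells were counted by haemocytometer, inhibition taken as % of untreated control, and IC50 interpolated from a log-linear plot. At least two independent duplicates were run.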

[2] = tested on: L1210; assay: Compound was evaluated for inhibition of DNA synthesis during 48 hours with L1210 murine leukemia cells; type: functional, cell-based, Mus musculus
How it was run: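 Log-phase L1210 cells, cultured and treated as in the growth assay (5 × 10^4 cells/mL, 48 h total exposure; Pt complexes from DMSO, final 0.5%). At 42 h, 0.5 μCi [6-3H]thymidine was added and incubation continued 6 h. Cells were harvested onto glass-fibre filters, washed twice with water, and counted by liquid scintillation. IC50 is for inhibition of thymidine incorporation.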

IC50 ([1]; Mus musculus, L1210, 48 h) | IC50 ([2]; Mus musculus, L1210, 48 h) | IC50 ([1]; l1210) | IC50 ([2]; l1210) | Compound
97 µM | 100 µM | – | – | COc1ccc(N)c(C2NCCc3cc(OC)c(OC)cc32)c1 (stereo not drawn)
– | – | 9.7 µM | 20 µM | [1-(2-Aminophenyl)-6,7-dimethoxyisoquinoline]dichloroplatinum (II)
141 µM | 90 µM | – | – | COc1cc2c(cc1OC)C(c1ccccc1N)NCC2 (stereo not drawn)
– | – | 0.95 µM | 1.4 µM | [1-(2-Amino-5-methoxyphenyl)-6,7-dimethoxy-1,2,3,4-tetrahydroisoquinoline]dichloroplatinum (II)
